Assay results reported in article PMC9035045 (Cell chemical biology, 2021).
Non-standard residues stand in square brackets, D forms with d. Residues, ends and D or L forms follow the SMILES beside them. *: point of attachment. NH(CH2CH2O)11C2H4NHBiotinyl = O=C(CCCC[C@@H]1SC[C@@H]2NC(=O)N[C@@H]21)NCCOCCOCCOCCOCCOCCOCCOCCOCCOCCOCCOCCN*; Lys(iBu,2-norbornyl) = CC(C)CN(CCCC[C@H](N)C(=O)O)C1CC2CCC1C2; Lys(Me,2-norbornyl) = CN(CCCC[C@H](N)C(=O)O)C1CC2CCC1C2; Nva(5-morpholino) = N[C@@H](CCCN1CCOCC1)C(=O)O; Benzoyl(4-tBu) = CC(C)(C)c1ccc(C(=O)*)cc1; Gly(cBu) = N[C@H](C(=O)O)C1CCC1

What was measured:
[1] = biological target: T1, 274 purified Kme readers (Homo sapiens, UniProt O95931); assay: Protein domain microarray; format: binding; settings: 1 μM, qualitative
T1 sequence (O95931 1-69): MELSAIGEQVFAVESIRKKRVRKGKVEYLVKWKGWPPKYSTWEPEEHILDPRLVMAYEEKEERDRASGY

[2] = biological target: 274 purified Kme readers (Homo sapiens, UniProt P83916); assay: Protein domain microarray; format: binding; settings: 1 μM, qualitative
Chain of 274 purified Kme readers (Homo sapiens, UniProt P83916) (P83916 1-79): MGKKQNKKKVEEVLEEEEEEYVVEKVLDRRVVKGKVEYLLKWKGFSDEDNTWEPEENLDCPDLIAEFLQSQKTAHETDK

[3] = biological target: T2, 274 purified Kme readers (Homo sapiens, UniProt Q9HC52); assay: Protein domain microarray; format: binding; settings: 1 μM, qualitative
T2 sequence (Q9HC52 1-69): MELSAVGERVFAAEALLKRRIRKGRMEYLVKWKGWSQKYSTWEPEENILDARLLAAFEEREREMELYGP

[4] = biological target: T3, 274 purified Kme readers (Homo sapiens, UniProt O00257); assay: Protein domain microarray; format: binding; settings: 1 μM, qualitative
T3 sequence (O00257 1-69): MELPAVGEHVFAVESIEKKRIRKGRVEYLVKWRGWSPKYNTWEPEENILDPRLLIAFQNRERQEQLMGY

[5] = biological target: T4, 274 purified Kme readers (Homo sapiens, UniProt Q8N8U2); assay: Protein domain microarray; format: binding; settings: 1 μM, qualitative
T4 sequence (Q8N8U2 1-67): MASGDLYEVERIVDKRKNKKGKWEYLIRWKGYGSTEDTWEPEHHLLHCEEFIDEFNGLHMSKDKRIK

[6] = biological target: T5, 274 purified Kme readers (Homo sapiens, UniProt O95503); assay: Protein domain microarray; format: binding; settings: 1 μM, qualitative
T5 sequence (O95503 1-69): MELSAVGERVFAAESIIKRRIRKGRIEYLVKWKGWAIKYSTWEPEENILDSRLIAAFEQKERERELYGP

[7] = biological target: 274 purified Kme readers (Homo sapiens, UniProt P45973); assay: Protein domain microarray; format: binding; settings: 1 μM, qualitative
Chain of 274 purified Kme readers (Homo sapiens, UniProt P45973) (P45973 1-78): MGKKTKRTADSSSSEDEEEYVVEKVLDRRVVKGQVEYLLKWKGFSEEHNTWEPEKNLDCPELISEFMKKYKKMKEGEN

[8] = biological target: 274 purified Kme readers (Homo sapiens, UniProt Q13185); assay: Protein domain microarray; format: binding; settings: 1 μM, qualitative
Chain of 274 purified Kme readers (Homo sapiens, UniProt Q13185) (Q13185 1-88): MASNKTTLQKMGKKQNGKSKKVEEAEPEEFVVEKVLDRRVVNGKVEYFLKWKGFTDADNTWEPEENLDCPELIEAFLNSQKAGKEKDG

[9] = biological target: T6, 274 purified Kme readers (Homo sapiens, UniProt Q14781); assay: Protein domain microarray; format: binding; settings: 1 μM, qualitative
T6 sequence (Q14781 1-70): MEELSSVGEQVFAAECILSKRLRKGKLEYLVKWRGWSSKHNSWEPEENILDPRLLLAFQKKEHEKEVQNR

[10] = tested on: mESCs; assay: CellTiter-Glo cell viability assay; format: cell-based, mouse; settings: 48 h, result in words
Summary of the method: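 mESCs plated at 5,000 cells/well onto a ten-point 1:2 compound dilution series in mESC medium. 48 h at 37°C, 5% CO2. Lysed with CellTiter-Glo reagent; luminescence read after 15 min at room temperature in dim light.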

[11] = biological target: T7, CBX8 (Mus musculus, UniProt Q9QXV1); assay: CBX8 GFP reporter assay in mESCs; format: cell-based; settings: 48 h, result in words
T7 sequence (Q9QXV1 1-362): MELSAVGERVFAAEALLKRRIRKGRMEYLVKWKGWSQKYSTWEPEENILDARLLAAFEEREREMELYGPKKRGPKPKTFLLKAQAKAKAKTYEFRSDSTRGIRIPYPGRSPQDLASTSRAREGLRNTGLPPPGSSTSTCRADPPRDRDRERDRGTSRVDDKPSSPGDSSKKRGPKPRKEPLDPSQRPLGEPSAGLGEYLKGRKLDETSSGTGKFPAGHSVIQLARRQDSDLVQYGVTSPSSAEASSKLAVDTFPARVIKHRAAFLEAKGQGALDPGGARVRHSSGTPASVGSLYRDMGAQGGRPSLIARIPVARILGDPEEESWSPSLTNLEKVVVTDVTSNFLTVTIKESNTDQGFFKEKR
Summary of the method: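 Mouse ESC reporter line carrying 12xZFHD1, 4xGAL4 and 7xTetO sites upstream of a Puromycin-GFP gene, made by recombinase-mediated cassette exchange. Cells grown feeder-free in high-glucose DMEM with 13.5% FBS and LIF. 2,000 cells/well seeded onto compound in triplicate: 10-point 2-fold series, or for ester analogues 15-point 1.5-fold series with 0.06% DMSO final. 48 h at 37°C. GFP read by flow cytometry on gated live single cells.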

[12] = biological target: T8, CDYL2 (Homo sapiens, UniProt Q8N8U2); assay: TR-FRET competitive displacement assay; format: binding
T8 sequence (Q8N8U2 1-75): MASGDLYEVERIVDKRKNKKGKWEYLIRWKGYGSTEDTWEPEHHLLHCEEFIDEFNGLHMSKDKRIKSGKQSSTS

[13] = biological target: T9, CBX7 (Mus musculus, UniProt Q8VDS3); assay: CBX7 GFP reporter assay in mESCs; format: cell-based; settings: result in words
T9 sequence (Q8VDS3 1-158): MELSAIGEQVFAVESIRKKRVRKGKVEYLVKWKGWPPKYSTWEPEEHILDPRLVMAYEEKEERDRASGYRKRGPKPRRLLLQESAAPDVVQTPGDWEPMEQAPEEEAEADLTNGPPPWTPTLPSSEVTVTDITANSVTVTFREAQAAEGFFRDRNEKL

[14] = tested on: CBX2, CBX6, and CBX7; assay: ChIP-qPCR at endogenous Polycomb target genes; format: cell-based, mouse; settings: 20 μM, wild-type mESCs (absence of CBX8)

SMILES: CC(C)CN(CCCC[C@H](NC(=O)[C@H](CCCN1CCOCC1)NC(=O)[C@@H](NC(=O)[C@H](Cc1ccccc1)NC(=O)c1ccc(C(C)(C)C)cc1)C1CCC1)C(=O)N[C@@H](CO)C(=O)NCCOCCOCCOCCOCCOCCOCCOCCOCCOCCOCCOCCNC(=O)CCCC[C@@H]1SC[C@@H]2NC(=O)N[C@@H]21)C1CC2CCC1C2 (stereo partly drawn) [Compound 39] ({Benzoyl(4-tBu)}-F[Gly(cBu)][Nva(5-morpholino)][Lys(iBu,2-norbornyl)]S-{NH(CH2CH2O)11C2H4NHBiotinyl})
- binding to CBX7 on microarray [1]: less strongly
- binding to CBX1 on microarray [2]: did not display binding
- binding to CBX8 CD on microarray [3]: bound strongly
- binding to CBX4 on microarray [4]: less strongly
- binding to the CD of CDYL2 on microarray [5]: weakly
- binding to CBX6 on microarray [6]: less strongly
- binding to CBX5 on microarray [7]: did not display binding
- binding to CBX3 on microarray [8]: did not display binding
- binding to CBX2 CD on microarray [9]: bound strongly

SMILES: COC(=O)[C@H](CO)NC(=O)[C@H](CCCCN(C)C1CC2CCC1C2)NC(=O)[C@H](CCCN1CCOCC1)NC(=O)[C@@H](NC(=O)[C@H](Cc1ccccc1)NC(=O)c1ccc(C(C)(C)C)cc1)C1CCC1 (stereo partly drawn) [Compound 38, Methyl N^6-(bicyclo[2.2.1]heptan-2-yl)-N^2-((S)-2-((S)-2-((S)-2-(4-(tert-butyl)benzamido)-3-phenylpropanamido)-2-cyclobutylacetamido)-5-morpholinopentanoyl)-N^6-methyl-L-lysyl-L-serinate] ({Benzoyl(4-tBu)}-F[Gly(cBu)][Nva(5-morpholino)][Lys(Me,2-norbornyl)]S-OMe)
- cytotoxicity [10]: no cytotoxicity up to 100 μM
- GFP reactivation / cellular activity in the CBX8 reporter assay [11]: no cellular activity
- IC50 [12]: 0.96 ± 0.14 µM

SMILES: COC(=O)[C@H](CO)NC(=O)[C@H](CCCCN(CC(C)C)C1CC2CCC1C2)NC(=O)[C@H](CCCN1CCOCC1)NC(=O)[C@@H](NC(=O)[C@H](Cc1ccccc1)NC(=O)c1ccc(C(C)(C)C)cc1)C1CCC1 (stereo partly drawn) [Compound 34, Methyl N^6-(bicyclo[2.2.1]heptan-2-yl)-N^2-((S)-2-((S)-2-((S)-2-(4-(tert-butyl)benzamido)-3-phenylpropanamido)-2-cyclobutylacetamido)-5-morpholinopentanoyl)-N^6-isobutyl-L-lysyl-L-serinate] ({Benzoyl(4-tBu)}-F[Gly(cBu)][Nva(5-morpholino)][Lys(iBu,2-norbornyl)]S-OMe)
- IC50 [12]: ~100 µM
- cellular activity in the CBX7 reporter cell line [13]: no cellular activity
- chromatin binding of CBX2, CBX6, and CBX7 [14]: minimal effects on chromatin binding
